Measured values of several laboratories.
Compare with care: the assays were run in different laboratories.
Cell line: HEL
Effect on: cell growth or viability

| Structure (SMILES) | time | CC50 |
| --- | --- | --- |
| CCOP(=O)(OCC)[C@@H]1C[C@H](n2cc(-c3nccn3C)nn2)ON1C | 72 h | > 100 µM |
| C[C@H](NC(=O)[C@@]1(Cc2ccccc2)CCN1C(=O)OCc1ccccc1)C(=O)N(C)C | 72 h | > 100 µM |
| CCCCCCCCCCCCCCCCOCCCOP(=O)(O)COCCn1cnc2c(=O)[nH]c(=O)[nH]c21 | 72 h | 10 µM |
| Nc1nc2c(ncn2COCCO)c(=O)[nH]1 | – | 440 µM |
| CCOP(=O)(OCC)[C@@H]1C[C@@H](n2cc(Cn3ccc(=O)[nH]c3=O)nn2)ON1C (racemic) | 72 h | > 100 µM |
| C[C@H](NC(=O)[C@]1(Cc2ccccc2)CCN1C(=O)OCc1ccccc1)C(=O)NCc1ccccc1 | 72 h | 42 µM |
| CCOP(=O)(OCC)[C@@H]1C[C@@H](n2cc(Cn3ccc(NC(C)=O)nc3=O)nn2)ON1C (racemic) | 72 h | > 100 µM |
| CC(C)CNC(=O)[C@H](C)NC(=O)[C@@]1(Cc2ccccc2)CCN1C(=O)OCc1ccccc1 | 72 h | > 100 µM |
| CCOP(=O)(OCC)[C@H]1C[C@@H](Cn2c(=O)n(C(=O)c3ccccc3)c(=O)c3ccccc32)ON1C | – | > 100 µM |
| O=c1[nH]c(=O)c2ncn(CC(CO)OCP(=O)(O)O)c2[nH]1 (racemic) | 72 h | ≥ 300 µM |
